Laboratory results reported in ChEMBL document CHEMBL5247576, “Modulation of autophagy by the novel mitochondrial complex I inhibitor Authipyrin” (Bioorg Med Chem, 2019).
The source made the active and inactive calls. The rule behind the calls is not given here.

What was measured:
[1] = system: MCF7; test: Inhibition of starvation-induced autophagy in human MCF7 cells assessed as reduction of LC3-II lipidation at 1 uM in presence of chloroquine by immunoblotting analysis; type: functional, cell-based
Procedure, shortened: (§1)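 Cells were starved in EBSS for the indicated times, with or without chloroquine (50 μM) and compound (1 μM). Cells were then lysed and LC3 lipidation was assessed by immunoblot. n = 3.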

[2] = system: HeLa; test: Inhibition of starvation-induced autophagy in human HeLa cells assessed as reduction of LC3-II lipidation at 1 uM in presence of chloroquine by immunoblotting analysis; type: functional, cell-based; procedure, shortened: as §1
[3] = system: HEK-293T; test: Inhibition of starvation-induced autophagy in human HEK293T cells assessed as reduction of LC3-II lipidation at 1 uM in presence of chloroquine by immunoblotting analysis; type: functional, cell-based; procedure, shortened: as §1
[4] = Inhibition of rapamycin-induced autophagy in human MCF7 cells expressing eGFP-tagged LC3 incubated for 3 hrs in presence of chloroquine by Hoechst staining based fluorescence microscopic analysis; type: functional, cell-based
[5] = molecular target: T1, Inactive tyrosine-protein kinase PEAK1 (Homo sapiens, UniProt Q9H792); test: Inhibition of PEAK1 (unknown origin) at 1 uM relative to control
T1 sequence (Q9H792 whole entry): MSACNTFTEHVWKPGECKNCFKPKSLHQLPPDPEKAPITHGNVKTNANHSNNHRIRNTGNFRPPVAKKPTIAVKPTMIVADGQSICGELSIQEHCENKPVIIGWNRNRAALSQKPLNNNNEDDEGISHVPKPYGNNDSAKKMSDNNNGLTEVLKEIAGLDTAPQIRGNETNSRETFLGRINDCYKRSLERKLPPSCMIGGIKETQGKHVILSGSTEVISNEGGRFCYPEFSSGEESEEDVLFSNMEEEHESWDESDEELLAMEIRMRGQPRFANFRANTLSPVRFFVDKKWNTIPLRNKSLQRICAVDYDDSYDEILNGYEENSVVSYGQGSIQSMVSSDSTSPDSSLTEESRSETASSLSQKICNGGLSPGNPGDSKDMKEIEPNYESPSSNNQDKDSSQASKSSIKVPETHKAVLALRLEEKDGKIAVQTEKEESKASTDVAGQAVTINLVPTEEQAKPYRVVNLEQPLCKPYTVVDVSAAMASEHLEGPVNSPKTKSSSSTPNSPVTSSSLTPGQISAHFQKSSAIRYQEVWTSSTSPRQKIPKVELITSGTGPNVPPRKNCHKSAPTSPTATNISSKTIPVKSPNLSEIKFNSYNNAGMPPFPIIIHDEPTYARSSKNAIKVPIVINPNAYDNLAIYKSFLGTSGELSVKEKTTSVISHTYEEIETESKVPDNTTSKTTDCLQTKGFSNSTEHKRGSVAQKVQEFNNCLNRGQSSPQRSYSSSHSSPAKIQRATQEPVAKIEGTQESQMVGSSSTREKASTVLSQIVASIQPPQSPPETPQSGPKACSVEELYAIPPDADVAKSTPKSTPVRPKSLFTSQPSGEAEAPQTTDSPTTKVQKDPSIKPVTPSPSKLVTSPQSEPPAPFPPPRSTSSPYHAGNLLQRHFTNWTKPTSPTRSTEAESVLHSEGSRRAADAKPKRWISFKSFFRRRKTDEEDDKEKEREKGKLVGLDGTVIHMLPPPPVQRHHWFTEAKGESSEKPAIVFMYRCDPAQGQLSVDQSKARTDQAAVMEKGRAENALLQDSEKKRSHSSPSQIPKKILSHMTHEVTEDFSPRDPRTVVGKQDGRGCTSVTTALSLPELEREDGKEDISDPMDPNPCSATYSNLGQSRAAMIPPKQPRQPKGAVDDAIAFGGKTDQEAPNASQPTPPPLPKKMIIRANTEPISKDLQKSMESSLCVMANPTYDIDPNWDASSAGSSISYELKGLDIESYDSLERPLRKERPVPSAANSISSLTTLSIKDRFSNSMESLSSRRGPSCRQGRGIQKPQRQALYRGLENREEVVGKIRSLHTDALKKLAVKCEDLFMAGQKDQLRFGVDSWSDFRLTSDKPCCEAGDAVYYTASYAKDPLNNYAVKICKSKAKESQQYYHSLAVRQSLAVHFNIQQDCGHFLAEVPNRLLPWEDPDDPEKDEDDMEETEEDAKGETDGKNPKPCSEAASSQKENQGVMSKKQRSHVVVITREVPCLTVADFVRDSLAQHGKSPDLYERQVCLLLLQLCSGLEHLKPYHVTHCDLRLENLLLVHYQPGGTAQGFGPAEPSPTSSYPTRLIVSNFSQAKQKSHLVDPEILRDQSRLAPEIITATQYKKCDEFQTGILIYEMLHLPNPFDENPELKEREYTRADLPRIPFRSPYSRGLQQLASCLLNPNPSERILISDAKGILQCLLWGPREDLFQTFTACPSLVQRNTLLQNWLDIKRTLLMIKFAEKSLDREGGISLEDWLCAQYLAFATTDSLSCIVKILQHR
Procedure, shortened: (§2)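 Single-point kinase profiling run at 1 μM compound against a full kinase panel. Values are percent inhibition of kinase activity.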

[6] = molecular target: Cyclin-dependent kinase 19 (Homo sapiens) (UniProt Q9BWU1); test: Inhibition of GST-tagged human recombinant CDK11 (1 to 795 residues) expressed in baculovirus expression system at 1 uM relative to control; procedure, shortened: as §2
Chain of Cyclin-dependent kinase 19 (Homo sapiens) (Q9BWU1 whole entry, the tested form may be a part): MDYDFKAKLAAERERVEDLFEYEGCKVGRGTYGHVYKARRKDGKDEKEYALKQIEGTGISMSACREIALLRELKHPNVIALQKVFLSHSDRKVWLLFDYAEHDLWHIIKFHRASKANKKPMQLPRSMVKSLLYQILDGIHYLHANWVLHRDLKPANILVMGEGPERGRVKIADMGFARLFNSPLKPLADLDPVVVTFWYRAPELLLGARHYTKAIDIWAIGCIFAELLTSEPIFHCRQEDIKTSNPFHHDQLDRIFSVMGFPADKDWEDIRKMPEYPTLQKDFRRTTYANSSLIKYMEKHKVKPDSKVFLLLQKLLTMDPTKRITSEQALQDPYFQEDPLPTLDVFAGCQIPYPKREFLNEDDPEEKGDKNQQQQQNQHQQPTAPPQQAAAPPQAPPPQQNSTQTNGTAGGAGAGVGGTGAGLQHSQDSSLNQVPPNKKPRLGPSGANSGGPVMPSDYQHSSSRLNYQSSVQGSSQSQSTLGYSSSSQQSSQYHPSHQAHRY

[7] = system: T2, Discoidin domain-containing receptor 2 (Homo sapiens), Q16832 [N456S]; test: Inhibition of GST/His-tagged human recombinant DDR2 N456S mutant (422 to 855 residues) expressed in baculovirus expression system at 1 uM relative to control
T2 sequence (whole entry): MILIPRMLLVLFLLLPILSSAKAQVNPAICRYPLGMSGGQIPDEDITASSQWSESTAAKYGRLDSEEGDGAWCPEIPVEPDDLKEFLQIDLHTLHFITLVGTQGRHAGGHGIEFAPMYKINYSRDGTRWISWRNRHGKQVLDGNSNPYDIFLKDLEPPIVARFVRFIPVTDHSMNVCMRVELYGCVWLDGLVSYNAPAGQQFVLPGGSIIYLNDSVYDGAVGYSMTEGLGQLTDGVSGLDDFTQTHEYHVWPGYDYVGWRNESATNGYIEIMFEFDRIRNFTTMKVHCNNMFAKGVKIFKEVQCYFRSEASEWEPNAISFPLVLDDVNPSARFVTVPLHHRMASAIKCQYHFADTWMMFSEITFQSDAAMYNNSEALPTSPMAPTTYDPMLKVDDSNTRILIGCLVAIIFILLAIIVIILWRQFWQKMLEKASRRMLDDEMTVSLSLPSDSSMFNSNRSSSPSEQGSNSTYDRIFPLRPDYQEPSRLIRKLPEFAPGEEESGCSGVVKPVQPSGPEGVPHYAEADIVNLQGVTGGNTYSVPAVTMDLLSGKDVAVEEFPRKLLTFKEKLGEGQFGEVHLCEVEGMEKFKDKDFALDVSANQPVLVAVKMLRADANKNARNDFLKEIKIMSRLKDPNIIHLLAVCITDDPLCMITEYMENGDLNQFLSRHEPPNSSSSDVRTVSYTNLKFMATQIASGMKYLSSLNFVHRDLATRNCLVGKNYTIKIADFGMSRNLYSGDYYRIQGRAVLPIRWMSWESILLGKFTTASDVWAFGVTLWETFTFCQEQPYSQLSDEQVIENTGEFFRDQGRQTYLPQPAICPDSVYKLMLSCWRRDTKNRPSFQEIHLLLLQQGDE
Procedure, shortened: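 Single-point kinase panel (SelectScreen) run with the compound at 1 μM. Activity is reported as percent inhibition.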

[8] = molecular target: T3, Serine/threonine-protein kinase haspin (Homo sapiens) (UniProt Q8TF76); test: Inhibition of GST-tagged human recombinant haspin (471 to 798 residues) expressed in insect cells at 1 uM relative to control; procedure, shortened: as §2
T3 sequence (whole entry): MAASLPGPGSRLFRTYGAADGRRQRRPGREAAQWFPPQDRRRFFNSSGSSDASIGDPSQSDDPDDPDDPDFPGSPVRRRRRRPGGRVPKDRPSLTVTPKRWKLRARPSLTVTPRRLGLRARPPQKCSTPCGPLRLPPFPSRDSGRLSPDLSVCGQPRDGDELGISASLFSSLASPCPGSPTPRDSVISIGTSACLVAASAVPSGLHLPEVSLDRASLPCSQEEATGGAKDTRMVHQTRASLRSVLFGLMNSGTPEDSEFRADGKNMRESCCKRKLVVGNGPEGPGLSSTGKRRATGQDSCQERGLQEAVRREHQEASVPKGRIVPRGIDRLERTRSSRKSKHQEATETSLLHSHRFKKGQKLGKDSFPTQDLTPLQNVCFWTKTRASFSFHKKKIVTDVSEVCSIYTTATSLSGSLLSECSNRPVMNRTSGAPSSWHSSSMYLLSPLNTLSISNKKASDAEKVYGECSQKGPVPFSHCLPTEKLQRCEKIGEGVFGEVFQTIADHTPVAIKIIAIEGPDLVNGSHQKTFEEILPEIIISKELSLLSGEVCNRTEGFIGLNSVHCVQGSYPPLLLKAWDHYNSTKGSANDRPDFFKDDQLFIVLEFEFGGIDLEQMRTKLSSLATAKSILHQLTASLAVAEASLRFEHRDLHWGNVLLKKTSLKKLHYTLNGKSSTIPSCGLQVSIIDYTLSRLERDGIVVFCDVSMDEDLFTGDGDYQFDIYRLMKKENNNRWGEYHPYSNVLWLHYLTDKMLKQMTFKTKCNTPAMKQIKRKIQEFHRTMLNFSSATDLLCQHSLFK

[9] = molecular target: T1, Inactive tyrosine-protein kinase PEAK1; test: Inhibition of PEAK1 (unknown origin) relative to control; conditions: concentration not given here
Procedure, shortened: (§3)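 Follow-up on kinases showing more than 50% single-point inhibition. Each kinase was screened against decreasing compound concentrations, with a top concentration of 1 μM, to derive the IC50. Percent inhibition was also reported from this dose-response series.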

[10] = molecular target: Cyclin-dependent kinase 19 (Homo sapiens) (UniProt Q9BWU1); test: Inhibition of GST-tagged human recombinant CDK11 (1 to 795 residues) expressed in baculovirus expression system relative to control; conditions: concentration not given here; procedure, shortened: as §3
[11] = system: T2, Discoidin domain-containing receptor 2 (Homo sapiens), Q16832 [N456S]; test: Inhibition of GST/His-tagged human recombinant DDR2 N456S mutant (422 to 855 residues) expressed in baculovirus expression system relative to control; conditions: concentration not given here
[12] = molecular target: T3, Serine/threonine-protein kinase haspin (Homo sapiens); test: Inhibition of GST-tagged human recombinant haspin (471 to 798 residues) expressed in insect cells relative to control; conditions: concentration not given here; procedure, shortened: as §3
[13] = molecular target: T1, Inactive tyrosine-protein kinase PEAK1; test: Inhibition of PEAK1 (unknown origin); procedure, shortened: as §3
[14] = molecular target: Discoidin domain-containing receptor 2 (Homo sapiens, UniProt Q16832, N456S); test: Inhibition of GST/His-tagged human recombinant DDR2 N456S mutant (422 to 855 residues) expressed in baculovirus expression system
Procedure, shortened: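 Kinase profiling panel (SelectScreen). The kinase was tested against decreasing concentrations of the compound, starting at a highest concentration of 1 μM, and IC50 was derived from the dose-response.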

[15] = molecular target: T4, Serine/threonine-protein kinase haspin (Homo sapiens, UniProt Q8TF76); test: Inhibition of GST-tagged human recombinant haspin (471 to 798 residues) expressed in insect cells; procedure, shortened: as §3
T4 sequence (Q8TF76 whole entry): T3 sequence (whole entry)

[16] = system: MCF7; test: Inhibition of mitochondrial complex I in human MCF7 cells expressing LC3 by Seahorse XF plasma membrane permeabilizer analysis; type: cell membranes
Procedure, shortened: (§4)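 MCF7/LC3 cells were permeabilized with plasma membrane permeabilizer, then given DMSO, compound (1 μM) or a complex-specific control inhibitor together with that complex's substrates. Oligomycin and antimycin A injections followed. Oxygen consumption rate was read on a Seahorse XF analyzer. Data are mean ± SD, n = 3.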

[17] = system: MCF7; test: Inhibition of mitochondrial complex II in human MCF7 cells expressing LC3 by Seahorse XF plasma membrane permeabilizer analysis; type: cell membranes; procedure, shortened: as §4
[18] = system: MCF7; test: Inhibition of mitochondrial complex IV in human MCF7 cells expressing LC3 by Seahorse XF plasma membrane permeabilizer analysis; type: cell membranes; procedure, shortened: as §4
[19] = species: Bos taurus; test: Inhibition of NADH-Coenyme Q reductase in bovine heart mitochondria; conditions: dose 0.3-10 µM
Procedure, shortened: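 Isolated bovine heart mitochondria were assayed for NADH-coenzyme Q reductase activity across a dose range of compound. Rotenone served as the control inhibitor. Data are mean ± SD, n = 2.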

[20] = Inhibition of starvation-induced autophagy in human MCF7 cells expressing eGFP-tagged LC3 incubated for 3 hrs in presence of chloroquine by automated fluorescence microscopy

O=C(c1ccc2c(c1)OCCO2)C1CCN(c2ncnc3sccc23)CC1
inhibition [1]: Active | inhibition [2]: Active | inhibition [3]: Active | IC50 [4]: 180 nM | inhibition [5]: 83% | inhibition [6]: 70% | inhibition [7]: 58% | inhibition [8]: 51% | inhibition [9]: 68% | inhibition [10]: 47% | inhibition [11]: 38% | inhibition [12]: 33% | IC50 [13]: 620 nM | IC50 [14]: > 1000 nM | IC50 [15]: > 1000 nM | inhibition [16]: Active | inhibition [17]: inactive | inhibition [18]: inactive | inhibition [19]: Dose-Dependent Effect | IC50 [20]: 20 nM
